Blank lines part the entries; values can stand above or below the compound they belong to. Calls of active or inactive are those of the source. The rule behind the calls is not given here.
Columns and labels:
[1] = Solubility in DMSO:Cremophor EL:1xPBS mixture at 10 mg/ml incubated for 7 days; format: physicochemical; settings: 168 h, time 7 day
[2] = Solubility in DMSO:Cremophor EL:1xPBS mixture at 10 mg/ml; format: physicochemical
[3] = target: T1, Protein cereblon/Tyrosine-protein kinase BTK (Homo sapiens) (UniProt Q06187+Q96SW2); experiment: PROTAC activity at CRBN/ BTK in human Ramos cells assessed as induction of BTK degradation at 250 nM incubated for 24 hrs by immunoblot analysis relative to control; format: cell-based
In short: (§1)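 Ramos cells in supplemented RPMI 1640 were plated at 3×10^5 cells/well and treated with compound for 24 h. Lysates in SDS sample buffer were heated at 100 °C for 15 min and run on 10% SDS-PAGE, then transferred to PVDF. Membranes were probed overnight at 4 °C for BTK, GSPT1 and β-actin.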

[4] = target: T1, Protein cereblon/Tyrosine-protein kinase BTK (Homo sapiens); experiment: PROTAC activity at CRBN/ BTK in human Ramos cells assessed as induction of BTK degradation at 500 nM incubated for 24 hrs by immunoblot analysis relative to control; format: cell-based; in short: as §1
[5] = target: T1, Protein cereblon/Tyrosine-protein kinase BTK (Homo sapiens); experiment: PROTAC activity at CRBN/ BTK in human DOHH-2 cells assessed as induction of BTK degradation at 1.2 to 300 nM incubated for 24 hrs by immunoblot analysis; format: cell-based; settings: dose 1.2-300 nM
In short: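 DOHH2 cells were grown in RPMI 1640 with 10% FBS, 1% penicillin-streptomycin, 1% nonessential amino acids and 50 µM 2-mercaptoethanol at 37 °C under 5% CO₂. Cells were treated with compound at various concentrations, lysed in SDS buffer and separated on 10% SDS-PAGE. Blots were transferred to PVDF and probed for BTK, with β-actin as loading control.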

[6] = target: T1, Protein cereblon/Tyrosine-protein kinase BTK (Homo sapiens); experiment: PROTAC activity at CRBN/ BTK in human Ramos cells assessed as induction of BTK degradation at 100 nM incubated for 24 hrs by immunoblot analysis relative to control; format: cell-based; in short: as §1
[7] = target: T1, Protein cereblon/Tyrosine-protein kinase BTK (Homo sapiens); experiment: PROTAC activity at CRBN/ BTK in human Ramos cells assessed as induction of BTK degradation at 300 nM incubated for 24 hrs by immunoblot analysis relative to control; format: cell-based; in short: as §1
[8] = Apparent permeability across apical to basal side in MDCK-II cells at 10 uM measured for 120 mins by LC-MS/MS analysis; format: ADME, cell-based, Canis lupus familiaris; settings: dog
In short: (§2)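 MDCK monolayers were grown on Transwell inserts (5 x 10^4 cells/cm²) and used at day 5. Compound at 10 μM in HBSS with 10 mM Hepes, pH 7.40, was dosed apically or basolaterally and incubated at 37±1 °C. Lucifer yellow passage below 1% confirmed monolayer integrity.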

[9] = Apparent permeability across apical to basal side in MDCK-II cells assessed as compound recovery at 10 uM measured for 120 mins by LC-MS/MS analysis; format: ADME, cell-based, Canis lupus familiaris; settings: dog, read-out: Drug recovery
In short: as §2, with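 “°C. Receiver and donor samples were taken at 120 min and quantified by LC-MS/MS against an internal standard.” for “°C.”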

[10] = Apparent permeability across basal to apical side in MDCK-II cells at 10 uM measured for 120 mins by LC-MS/MS analysis; format: ADME, cell-based, Canis lupus familiaris; settings: dog; in short: as §2
[11] = Apparent permeability across basal to apical side in MDCK-II cells assessed as compound recovery at 10 uM measured for 120 mins by LC-MS/MS analysis; format: ADME, cell-based, Canis lupus familiaris; settings: dog, read-out: Drug recovery
In short: as §2, with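 “°C. Receiver and donor samples were taken at 120 min and quantified by LC-MS/MS against an internal standard.” for “°C.”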

T1 sequence (Q06187 2-659 limits assumed): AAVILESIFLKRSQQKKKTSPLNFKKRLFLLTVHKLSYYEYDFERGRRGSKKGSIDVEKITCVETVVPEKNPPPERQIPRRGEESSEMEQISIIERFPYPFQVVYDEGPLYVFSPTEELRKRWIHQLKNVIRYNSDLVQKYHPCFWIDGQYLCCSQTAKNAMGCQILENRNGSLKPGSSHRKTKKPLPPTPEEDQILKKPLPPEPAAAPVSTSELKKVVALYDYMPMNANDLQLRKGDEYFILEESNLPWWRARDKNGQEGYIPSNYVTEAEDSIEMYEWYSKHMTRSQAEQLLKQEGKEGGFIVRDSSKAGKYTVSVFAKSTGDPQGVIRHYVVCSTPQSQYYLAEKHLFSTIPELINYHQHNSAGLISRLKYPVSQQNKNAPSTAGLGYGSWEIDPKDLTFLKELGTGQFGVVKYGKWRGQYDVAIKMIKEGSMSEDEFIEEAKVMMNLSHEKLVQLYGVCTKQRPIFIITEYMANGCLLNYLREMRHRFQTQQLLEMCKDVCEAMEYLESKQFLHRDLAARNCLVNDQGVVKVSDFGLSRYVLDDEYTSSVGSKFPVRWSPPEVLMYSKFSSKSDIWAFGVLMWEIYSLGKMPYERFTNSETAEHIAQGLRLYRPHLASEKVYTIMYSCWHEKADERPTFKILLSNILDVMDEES
T1 sequence (Q96SW2 whole entry partner): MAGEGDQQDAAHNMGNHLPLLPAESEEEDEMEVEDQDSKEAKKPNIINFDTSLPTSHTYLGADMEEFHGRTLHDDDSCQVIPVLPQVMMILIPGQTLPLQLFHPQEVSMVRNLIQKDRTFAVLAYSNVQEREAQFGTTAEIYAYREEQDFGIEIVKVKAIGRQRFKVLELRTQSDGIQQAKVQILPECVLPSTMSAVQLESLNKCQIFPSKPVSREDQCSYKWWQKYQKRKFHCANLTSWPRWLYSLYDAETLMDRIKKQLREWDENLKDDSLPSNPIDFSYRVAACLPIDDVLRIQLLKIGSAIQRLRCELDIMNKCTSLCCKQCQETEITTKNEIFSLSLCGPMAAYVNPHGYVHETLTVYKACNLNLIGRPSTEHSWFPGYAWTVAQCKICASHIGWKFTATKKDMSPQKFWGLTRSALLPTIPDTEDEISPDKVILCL

SMILES: C=CC(=O)N1CCC[C@@H](n2nc(-c3ccc(Oc4ccccc4)cc3)c3c(N)ncnc32)C1 [IBRUTINIB]
solubility [1]: Insoluble | solubility [2]: Soluble

Activity [3]: 38.4% | Activity [4]: 38.8%
SMILES: Nc1ncnc2c1c(-c1ccc(Oc3ccccc3)cc1)nn2[C@@H]1CCCN(C(=O)c2ccc(-c3ccc(Nc4ccc5c(c4)C(=O)N(C4CCC(=O)NC4=O)C5=O)cc3)cc2)C1 (stereo partly drawn)

solubility [1]: Insoluble | Activity [5]: Active | Activity [6]: 28.5% | solubility [2]: Insoluble
SMILES: Nc1ncnc2c1c(-c1ccc(Oc3ccccc3)cc1)nn2[C@@H]1CCCN(C(=O)c2cn(CCOCCOCCOCCCc3cccc4c3CN(C3CCC(=O)NC3=O)C4=O)nn2)C1 (stereo partly drawn)

Activity [7]: 24.5% | Activity [6]: 23.1%
SMILES: Nc1ncnc2c1c(-c1ccc(Oc3ccccc3)cc1)nn2[C@@H]1CCCN(C(=O)N2CC3(C2)CN(c2ccc4c(c2)C(=O)N(C2CCC(=O)NC2=O)C4=O)C3)C1 (stereo partly drawn)

Papp A→B at 2 h, 10 µM [8]: 21.1 ×10⁻⁶ cm/s | recovery at 2 h, 10 µM [9]: 97.1% | Papp B→A at 2 h, 10 µM [10]: 11.3 ×10⁻⁶ cm/s | recovery at 2 h, 10 µM [11]: 95.9%
SMILES: COCCc1ccc(OCC(O)CNC(C)C)cc1 (stereo not drawn) [METOPROLOL]

Activity [7]: 12% | Activity [6]: 6.9%
SMILES: Nc1ncnc2c1c(-c1ccc(Oc3ccccc3)cc1)nn2[C@@H]1CCCN(C(=O)c2ccc(Nc3ccc4c(c3)CN(C3CCC(=O)NC3=O)C4=O)cc2)C1 (stereo partly drawn)

recovery at 2 h, 10 µM [9]: 94.4% | recovery at 2 h, 10 µM [11]: 99.5%
SMILES: CC(C)NCC(O)COc1ccc(CC(N)=O)cc1 (stereo not drawn) [ATENOLOL]
